# CSN inh: inhibitors of human CSN-mediated cullin deneddylation. Q92905. Purified CSN, SCF-Nedd8-OG deneddylation, fluorescence polarization. inhibition, % at 12.5 µM. actives 0.38% (n = 360,000);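 active = pattern-corrected inhibition above about 35%, with an unprinted fluorescence ratio check between 0.5 and 1.5, limit read from the data, passing the limit was not always enough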
# Target sequence (Q92905 whole entry, looked up, one chain of several): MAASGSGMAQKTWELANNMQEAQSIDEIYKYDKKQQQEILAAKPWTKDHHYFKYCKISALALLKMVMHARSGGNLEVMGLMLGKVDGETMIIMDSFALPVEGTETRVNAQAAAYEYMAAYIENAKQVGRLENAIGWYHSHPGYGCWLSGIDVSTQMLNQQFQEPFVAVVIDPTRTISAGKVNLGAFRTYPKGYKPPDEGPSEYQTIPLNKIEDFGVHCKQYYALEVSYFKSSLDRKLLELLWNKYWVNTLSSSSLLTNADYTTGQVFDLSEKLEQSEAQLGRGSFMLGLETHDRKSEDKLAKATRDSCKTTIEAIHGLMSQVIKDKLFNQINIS
#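 Material: human Csn5 produced in HEK293T cells; Input: enzyme 0.24 nM; Reagent: SCFSkp2-Nedd8OG substrate at 10 nM final; Dosing: 12.5 µM compound; Incubation: 90 min reaction at room temperature; Detection: fluorescence polarization of the substrate; Evaluation: % inhibition of substrate cleavage by Csn5; Control set: substrate-only high control, full reaction low control.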
# HNF4A DNA FP: change in binding of human HNF4 alpha to DNA; P41235; HNF4a-FITC DNA binding, fluorescence polarization, 1 h; activity change, % at 10 µM; actives 0.3% (n = 360,000); AID 1224865; in the data active = activity change above about 30%, passing the limit was not always enough
# NR1D1 modulator: modulators of human Rev-erb alpha DNA binding | P20393 | Rev-erbα–FITC-DNA binding, fluorescence polarization, 90 min | activity, % at 10 µM | actives 0.79% (n = 370,000);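 active = activity above about 14%, limit read from the data; passing the limit was not always enough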
# TPT1 inh: blocks Candida albicans tRNA 2'-phosphotransferase; actives 0.81% (n = 300,000); recombinant caTPT1, FP RNA substrate dephosphorylation; AID 1962; inhibition, % at 5 µM;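 active = inhibition above the mean of all tested compounds plus 3 SD, set per screening campaign, cut at about 24% in these data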
# TPT1 inh confirm: confirmation of Candida albicans TPT1 inhibitors | shares compounds with TPT1 inh | AID 2149 | actives 74% (n = 2,400) | inhibition, % at 5 µM | recombinant caTPT1, fluorescence polarization, RNase T1 coupled;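 active = inhibition above the primary screen limit, the mean inhibition of all tested compounds plus 3 SD, cut at about 25% in these data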
# RNase T1 counter: RNase T1 inhibition in TPT1 counter-screen | shares compounds with TPT1 inh | RNase T1 cleavage, fluorescence polarization, 1536-well | inhibition, % at 5 µM | actives 83% (n = 2,400) | AID 2153;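 active = inhibition above the solvent-only control well mean plus 3 SD, limit set per screening run, cut at about 23% in these data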;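 note: inhibitors block cleavage so intact labeled substrate keeps polarization high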
# Target sequence (P00651 whole entry, looked up): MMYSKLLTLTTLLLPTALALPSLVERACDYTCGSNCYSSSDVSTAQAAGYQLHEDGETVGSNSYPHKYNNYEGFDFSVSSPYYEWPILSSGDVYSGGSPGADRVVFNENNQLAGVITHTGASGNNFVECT
# Numbers stand for hits; i = inactive; nt = no result shown. A selection: hits, their analogues and other compounds. The true share with any hit is near 1.7%.
SMILES,CSN inh,HNF4A DNA FP,NR1D1 modulator,TPT1 inh,TPT1 inh confirm,RNase T1 counter
O=C(O)CCCN1C(=O)/C(=C\c2ccc(-c3nc4ccccc4s3)o2)SC1=S,i,i,i,30,48,75
CCOCC(=O)Nc1ccc([N+](=O)[O-])cc1OC,i,i,i,36,i,i
CCOC(=O)Cc1c(-c2cccc(Br)c2)nc2c3ccccc3ccn12,i,i,i,nt,nt,nt
COc1ccc2ccccc2c1C=NNC(=O)c1cc(-c2ccc(C)c(C)c2)n[nH]1,nt,nt,i,nt,nt,nt
O=C(O)CCN1C(=O)/C(=C/c2ccc(-c3nc4ccccc4s3)o2)SC1=S,i,60,i,31,46,66
O=C1NC(c2ccco2)Nc2sc3c(c21)CCN(Cc1ccccc1)C3 (centres undefined),i,i,i,53,53,62
CCCOc1nccc2c1n(C)c(=O)n2C,nt,nt,i,nt,nt,nt
O=C(CSc1nnc(-c2cccc(Cl)c2)n1Cc1ccco1)c1ccc(F)cc1,nt,nt,i,nt,nt,nt
CCCN1C(=O)CC(c2ccc(OC)c(OC)c2)C1=O (centres undefined),i,i,i,nt,nt,nt
O=C(Nc1ccccc1F)C(=Cc1sc(N2CCOCC2)nc1-c1ccccc1)C(=O)Nc1ccccc1F,i,i,i,48,i,i
N#Cc1ccc(-c2cccnc2)nc1SCC(=O)Nc1sc2c(c1C#N)CCC2,i,i,i,45.9,i,28.9
O=C(CSc1nnc(-c2cccnc2)n1-c1ccccc1)Nc1ccc2c(c1)OCCO2,nt,nt,i,nt,nt,nt
CCc1nnc(NS(=O)(=O)c2ccc(N/C=C(\C=O)c3nc4cc(Cl)ccc4o3)cc2)s1,i,i,i,80,i,i
COc1cc(/C=C2/SC(=S)N(c3c(C)n(C)n(-c4ccccc4)c3=O)C2=O)ccc1O,i,i,i,29.0,29.0,41.7
CCOC(=O)c1sc2nc3c(SCCC#N)cc(C(=O)c4cc(F)ccc4O)cn3c(=O)c2c1C,i,i,i,48,27,31
CCCCCCCCCCCCCCCCCC(=O)OCC(O)[C@H]1OC[C@H](O)[C@H]1O (some centres undefined),nt,nt,i,nt,nt,nt
CC(C)C[C@H]1COc2cc(Br)ccc2S(=O)(=O)N1Cc1ccc(F)cc1F,nt,nt,i,nt,nt,nt
COC(=O)[C@]12C[C@H](CC(=O)NCCC(C)C)C(=O)N(CCC3=CCCCC3)C1=C[C@H](C1CCCC1)O[C@@H]2C,nt,nt,i,nt,nt,nt
O=C(O)c1cc(-c2ccco2)nn1-c1cccc(Cl)c1,i,i,i,29,25,32
CCSc1ncc(/C=N/Nc2ccc([N+](=O)[O-])cc2)n1C,i,i,i,56,57,66
CCOC(=O)c1c(CC(C)C)csc1/N=C/C1C(=O)CC(C)(C)CC1=O,36,i,i,61,i,i
Nc1ccc(/C=C/C(=O)c2ccco2)cc1,i,i,i,73,81,92
C[C@]12C=CC(=O)C=C1CC[C@@H]1C2=CC[C@]2(C)[C@@H](C(=O)CN3CCN(c4cc(N5CCCC5)nc(N5CCCC5)n4)CC3)CC[C@@H]12,i,i,i,31,29,41
CCC[C@H]1[C@@H](NC(=O)c2ccc(Cl)cc2)CC[C@@]23CCCN2C(=O)CCC[C@@H]13,nt,nt,i,nt,nt,nt
Cc1ccc(N/C=C/c2onc(C)c2[N+](=O)[O-])cc1,i,i,i,49,56,68
SMILES,CSN inh,HNF4A DNA FP,NR1D1 modulator,TPT1 inh,TPT1 inh confirm,RNase T1 counter
C[N+]1(C)CCN(CC(O)(c2ccccc2)C2CCCCC2)CC1 (centres undefined),nt,nt,i,nt,nt,nt
CCc1cc2cc(C)cc(C)c2nc1SCC(=O)Nc1cc(C)on1,i,i,i,i,nt,nt
CC(C)(C)NS(=O)(=O)c1cc(C(=O)Nc2sccc2C#N)ccc1Cl,i,i,i,36,32,43
O=C(CSc1ncccc1C(=O)O)c1ccc2ccccc2c1,i,i,i,i,nt,nt
Cc1ccc(Oc2cc([N+](=O)[O-])cc3c2C(=O)Nc2ccccc2O3)cc1,i,i,i,24.5,35.9,45.9
Cc1cccc(NC(=O)c2ccc(NCCc3ccccc3)c([N+](=O)[O-])c2)c1,89,i,i,46,111,133
COc1cc(OC)c(C(=O)OCC(=O)NCCc2ccccc2)cc1OC,i,i,i,72,i,i
S=C(Nc1ccc(Cl)cc1)N(CCCN1CCOCC1)Cc1cccs1,i,i,i,57,i,i
O=C(Nc1nc2ccccc2s1)c1cc(-c2ccco2)nc2ccccc12,i,i,i,i,nt,nt
Cn1c(N)c(-c2ccccc2)c2ccc([N+](=O)[O-])cc2c1=O,i,98.8,i,84.2,89.0,91.5
N#C/C(=C\c1ccc(O)c(O)c1)C(=O)Nc1cccc2ncccc12,i,i,i,24,i,27
CCOC(=O)/C=C(\C)Sc1cc(=O)oc2ccccc12,i,i,nt,i,nt,nt
COC[C@H]1CCCN1c1ccc2c(c1)O[C@@H]1CCN(C1)S2(=O)=O,nt,nt,i,nt,nt,nt
C=CCN1CC(COCCCC)Oc2ccc(Cl)cc2S1(=O)=O (centres undefined),nt,nt,i,nt,nt,nt
CC(C)CNC(=O)OCc1cn(Cc2cccc(F)c2)nn1,nt,nt,i,nt,nt,nt
O=C(N/N=C/c1sc(N2CCOCC2)nc1-c1ccccc1)c1cccc(S(=O)(=O)N2CCOCC2)c1,i,i,i,60,60,69
Cc1cc(N2CCN(S(C)(=O)=O)C[C@@H]2C)ccc1N1CCN(Cc2ccccc2)[C@@H](C)C1,nt,nt,i,nt,nt,nt
CC(=O)Nc1sc2c(c1-c1nc3ccccc3s1)CCN(C(C)C)C2,i,i,nt,43,47,53
Oc1ccc2ccccc2c1,nt,nt,i,nt,nt,nt
CNc1ccc(Br)cc(C(=O)/C=C/c2cccc(OC)c2OC)c1=O,i,i,i,41,65,76
O=C1NC(=O)C2C3C=CC(C12)C1C(=O)NC(=O)C31 (centres undefined),nt,nt,i,nt,nt,nt
O=C1CN(C(=O)C2CCCCC2)C=CN1CCc1ccccc1Br,nt,nt,i,nt,nt,nt
N=c1oc2cc(O)ccc2cc1C(=O)Nc1ccc(Br)cc1,i,i,i,i,nt,nt
CC(=O)[C@H]1CCC2C3CC=C4C[C@@H](OC(=O)CCC(=O)O)CC[C@]4(C)C3CC[C@@]21C (some centres undefined),nt,nt,i,nt,nt,nt
Cc1c(C(=O)Nc2nccs2)oc2ccc(Br)cc12,i,i,i,nt,nt,nt
SMILES,CSN inh,HNF4A DNA FP,NR1D1 modulator,TPT1 inh,TPT1 inh confirm,RNase T1 counter
CCC(=O)c1ccc(OCC(=O)OC(C)C(=O)N2CCc3ccccc32)cc1 (centres undefined),i,i,i,i,nt,nt
O=c1[nH]c2cc3c(cc2cc1CN(Cc1cccs1)Cc1nnnn1Cc1ccco1)OCCO3,i,i,i,31,i,i
COc1ccc(-n2c(C)cc(/C=C3\SC(=S)N(Cc4ccco4)C3=O)c2C)cc1,i,54.3,i,122.3,121.8,123.0
C=CCN1[C@@H](CC(C)C)COc2cccc(F)c2S1(=O)=O,nt,nt,i,nt,nt,nt
CCNc1ccc(Br)cc(C(=O)/C=C/c2ccccc2Cl)c1=O,i,i,i,53,88,94
CCOC(=O)N1CCc2c(sc(N)c2C#N)C1,nt,nt,i,i,nt,nt

# From PubChem BioAssay
